167 variants from the RNAGym collection of RNA variant scans (doi:10.1126/science.aae0568) can be followed below.

Variants at the floor of the assay were thinned out.

B1: tRNA (parent)
chain: GUUCCGUUGGCGUAAUGGUAACGCGUCUCCCUCCUAAGGAGAAGACUGCGGGUUCGAGUCCCGUACGGAACG

The variants in the data set derive from B1. Description: yeast fitness relative to wild type (ratio to wild type); higher = fitter; tRNA-Arg(CCU), competitive growth, 37 C, YPD. In a few lines: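 The tRNA-Arg(CCU) gene variants were made by chemical synthesis with a 3% per-site mutation rate at 69 sites and inserted at the native genomic locus of Saccharomyces cerevisiae. After pooling, the strains were competed in YPD at 37°C for 24 hours in six parallel replicates. Gene amplicons from the start population and each end population were read by 100-nucleotide paired-end sequencing, and Darwinian fitness relative to wild type was taken from genotype frequency changes. Genotypes needed ≥ 100 starting reads, and estimates < 0.5 were set to 0.5.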
For A15C U32C C62U, the yeast fitness amounted to 0.54.

On to A15C C31U C55G, for which the yeast fitness is not above 0.5.

On to A15C U28G A45G G51C A70G, for which the yeast fitness turned out to be 0.584.

In the case of A15C G17A U35A, the yeast fitness is not above 0.5.

A15C C31G A40U G51A: the yeast fitness is not above 0.5.

As for A15G C22G G23C A43C G50C A70U, the yeast fitness was not above 0.5.

Consider A15C G18C A40U, for which the yeast fitness is not above 0.5.

Turning to A15G A45U G48A G56A, the yeast fitness worked out at 0.717.

On to A15G A36G G41A G52A, for which the yeast fitness was not above 0.5.

For the variant A15C G44A A57C, the yeast fitness was not above 0.5.

Regarding A15C C30A A40G C49G U54A C55A A65G A70U, the yeast fitness is not above 0.5.

For the variant A15C C24U A45G G52A, the yeast fitness was not above 0.5.

For A15C C27U, the yeast fitness is 0.724.

Consider A15C C33G C60U C62U, for which the yeast fitness is not above 0.5.

In the case of A15C C31G C55A, the yeast fitness turned out to be 0.608.

Regarding A15C G52A, the yeast fitness worked out at 0.712.

On to A15G C24G G48C, for which the yeast fitness was not above 0.5.

For the variant A15G A45U C49U C60G, the yeast fitness was not above 0.5.

In the case of A15C U28A C34G A37G A43U, the yeast fitness is not above 0.5.

A15C C34U A57C: the yeast fitness was determined as 0.603.

With A15C C66G, the yeast fitness amounted to 0.618.

As for A15G A20C U54A C62U, the yeast fitness is not above 0.5.

As for A15C C46G A65G C66U, the yeast fitness is not above 0.5.

On to A15G A37C C46U C49U, for which the yeast fitness was not above 0.5.

In the case of A15G C24A C29G U35G G41C C62U U64A, the yeast fitness is not above 0.5.

As for A15C G17A G38C U59C, the yeast fitness amounted to 0.569.

In the case of A15C G17C C22G C24A C31A G67C, the yeast fitness was determined as 0.752.

As to A15C G18C U26C C29A C34G, the yeast fitness stood at 0.616.

Take A15G C24G A37G: the yeast fitness is not above 0.5.

In the case of A15G C24A U54G A65C, the yeast fitness is not above 0.5.

For A15C C46U C61U G67A, the yeast fitness was not above 0.5.

Regarding A15C C30U A42U C49G, the yeast fitness is not above 0.5.

For A15G A45U A57C A69C, the yeast fitness is not above 0.5.

Turning to A15G A45G, the yeast fitness amounted to 0.853.

On to A15G A45C, for which the yeast fitness came out at 0.796.

Regarding A15G A36U C55A A57C, the yeast fitness came to 0.579.

Take A15C C22G G58C C62U: the yeast fitness was not above 0.5.

Turning to A15C C31G U32A C33U C34G, the yeast fitness is not above 0.5.

A15G C27U C34U A57U C62A: the yeast fitness was 0.563.

Take A15C G25A A42U A65C G67U: the yeast fitness is not above 0.5.

For the variant A15C G17U U19A C31U C34A, the yeast fitness is not above 0.5.

A15G A20C C24G G41C C46A C62G: the yeast fitness is not above 0.5.

Regarding A15G A20G A40C C46U C49A A57U A65C C66G, the yeast fitness was not above 0.5.

For the variant A15C U26A, the yeast fitness came out at 0.523.

On to A15C C30A A42C C55U, for which the yeast fitness was not above 0.5.

In the case of A15G C29A, the yeast fitness stood at 0.558.

For the variant A15G C29G, the yeast fitness was 0.635.

Consider A15G A37C G56C A65C, for which the yeast fitness is not above 0.5.

Regarding A15G A43U, the yeast fitness is 0.925.

As to A15G A43C, the yeast fitness came to 0.847.

In the case of A15G C27U A69U, the yeast fitness is 0.808.

On to A15C U26G U28C U32C A37G G41A C49G, for which the yeast fitness is not above 0.5.

Consider A15C C33G, for which the yeast fitness came to 0.505.

As to A15C C33U, the yeast fitness was determined as 0.572.

With A15C U19A C24G G63A, the yeast fitness is not above 0.5.

For the variant A15C C34G C46A C61U C66G, the yeast fitness is not above 0.5.

Regarding A15G C27G A43G U59A, the yeast fitness is not above 0.5.

Consider A15G C24G A65C, for which the yeast fitness is not above 0.5.

Turning to A15C G58C, the yeast fitness was 0.575.

For the variant A15C G68A, the yeast fitness stood at 0.76.

A15C C31A: the yeast fitness was found to be 0.561.

In the case of A15C C31U, the yeast fitness is 0.742.

A15C U16C C27U C31G A69C: the yeast fitness was not above 0.5.

With A15C G18A U19G, the yeast fitness was not above 0.5.

With A15C G50C, the yeast fitness amounted to 0.672.

For A15C C22G A57C G63C C66U, the yeast fitness is not above 0.5.

As to A15C G56A C61U, the yeast fitness is 0.614.

Turning to A15C U35A A36G G41A U47A, the yeast fitness is not above 0.5.

In the case of A15C U19G C55G, the yeast fitness is not above 0.5.

As for A15G A42C G50A U59C A65C, the yeast fitness was not above 0.5.

Turning to A15C G48C, the yeast fitness amounted to 0.69.

With A15C C27U G58C, the yeast fitness turned out to be 0.599.

As to A15C C46G G50C C61A, the yeast fitness was found to be 0.636.

With A15C U16G A21C C24A U32A A45C, the yeast fitness was not above 0.5.

In the case of A15C U16A G56C A57C C60U, the yeast fitness is not above 0.5.

A15C G58A G68A A70C: the yeast fitness was not above 0.5.

Turning to A15G A65G, the yeast fitness was 0.962.

On to A15G A65U, for which the yeast fitness came out at 0.841.

Consider A15G A20G C27A A40G A45C, for which the yeast fitness is 0.503.

For A15G A57U, the yeast fitness was 0.636.

Take A15C C55A A65C: the yeast fitness is not above 0.5.

As for A15G A21C C24G A40U C49U, the yeast fitness was not above 0.5.

In the case of A15C G23C C31A, the yeast fitness was not above 0.5.

Turning to A15G A43U C46A, the yeast fitness was 0.671.

As for A15C G18C A42C, the yeast fitness is not above 0.5.

For A15C G41C U59G A70G, the yeast fitness was not above 0.5.

As to A15G A20U C33A A36C A42U C55G C60A A69G, the yeast fitness worked out at 0.594.

For A15C G17U C46U, the yeast fitness was determined as 0.633.

As for A15C G17A A65G, the yeast fitness was found to be 0.576.

Regarding A15G C29A C61A C66G, the yeast fitness worked out at 0.535.

For A15G C29A G39A, the yeast fitness worked out at 0.572.

Consider A15G A20U G63A, for which the yeast fitness worked out at 0.603.

As to A15G A21U U26C, the yeast fitness turned out to be 0.535.

Take A15C C27A C33U C34A C61U: the yeast fitness is 0.509.

A15C G18C A42C G51C A65C: the yeast fitness was not above 0.5.

For A15G A20U A45U U64C, the yeast fitness came to 0.593.

In the case of A15G A20G C49A C62U, the yeast fitness worked out at 0.567.

A15G C24G U32A G41A: the yeast fitness was not above 0.5.

As to A15C G39A C60G A70G, the yeast fitness was not above 0.5.

On to A15G A36G A43U, for which the yeast fitness was determined as 0.601.

For A15G A57U G68U, the yeast fitness was not above 0.5.

Consider A15C G41C C49U G68C, for which the yeast fitness is not above 0.5.

Consider A15C G23C, for which the yeast fitness worked out at 0.555.

Regarding A15C C27U G39C C49G A69C, the yeast fitness was not above 0.5.

Take A15C C27G C30U C46A: the yeast fitness was determined as 0.542.

On to A15C G39A, for which the yeast fitness is 0.664.

As for A15C G39C, the yeast fitness came out at 0.638.

Take A15G C29A A37G: the yeast fitness was not above 0.5.

Consider A15C G17A, for which the yeast fitness was determined as 0.707.

As for A15C U47G G52A G68A, the yeast fitness was not above 0.5.

As to A15C C27U A40G G52A A57U, the yeast fitness amounted to 0.692.

Consider A15G A45C A69U, for which the yeast fitness was 0.779.

With A15C U28A G39A A65G, the yeast fitness is not above 0.5.

For A15C C31G C49U, the yeast fitness turned out to be 0.638.

Take A15C C30A A42C G56A C60G: the yeast fitness was not above 0.5.

Turning to A15C C24A C46A A57C A69U, the yeast fitness was not above 0.5.

A15C U19C A37C G51A C60A: the yeast fitness stood at 0.557.

For the variant A15C C61A, the yeast fitness stood at 0.761.

As to A15C C61U, the yeast fitness came out at 0.713.

Consider A15C C29G A40U G52A, for which the yeast fitness is not above 0.5.

Consider A15G C22A C29U U54C, for which the yeast fitness was not above 0.5.

As to A15C C22U U26G G52A, the yeast fitness was determined as 0.732.

Turning to A15C U32G, the yeast fitness stood at 0.504.

In the case of A15C U32C, the yeast fitness came to 0.767.

In the case of A15C G41C A45C C62U, the yeast fitness was not above 0.5.

Consider A15C C27G C49G, for which the yeast fitness amounted to 0.551.

As for A15G C27G A42G G63A, the yeast fitness was not above 0.5.

Turning to A15C C34G C49G C66G G68C, the yeast fitness came out at 0.612.

In the case of A15G A37C A69C, the yeast fitness was found to be 0.863.

On to A15G C27U A65G, for which the yeast fitness is 0.748.

In the case of A15C G25C, the yeast fitness came out at 0.709.

Take A15C C29U: the yeast fitness was found to be 0.669.

As for A15C C29A, the yeast fitness was not above 0.5.

A15G C24U C29U C30G U35G C66U: the yeast fitness was not above 0.5.

Regarding A15C C49A, the yeast fitness turned out to be 0.637.

A15G C29A G39A C49U: the yeast fitness is not above 0.5.

As for A15C C30A A57G A69C, the yeast fitness was not above 0.5.

As for A15C G44A G67A, the yeast fitness is not above 0.5.

Regarding A15C U35G G56C, the yeast fitness was not above 0.5.

On to A15G A20U A45U, for which the yeast fitness was not above 0.5.

On to A15G A36C C46A C66U, for which the yeast fitness is not above 0.5.

As to A15G A42C C49A C62U A69C, the yeast fitness is not above 0.5.

Regarding A15C G17C A45U, the yeast fitness is not above 0.5.

A15C G52A C66U: the yeast fitness was not above 0.5.

Turning to A15C C34G, the yeast fitness worked out at 0.59.

For A15G A43U G68C, the yeast fitness worked out at 0.581.

In the case of A15G C27U, the yeast fitness came to 0.939.

For A15G C27G, the yeast fitness amounted to 0.564.

A15C C27G G39C U47A A69U: the yeast fitness was not above 0.5.

As to A15G C22U A36U C62U, the yeast fitness is not above 0.5.

Take A15C C49U U54C C55G: the yeast fitness turned out to be 0.64.

Take A15C C27G C30U C46A A70U: the yeast fitness was not above 0.5.

In the case of A15G A45U A70G, the yeast fitness amounted to 0.617.

Consider A15C U16C A65G, for which the yeast fitness is not above 0.5.

With A15C U19A A70C, the yeast fitness was not above 0.5.

For A15C U28C C34G, the yeast fitness is not above 0.5.

With A15C C30A A69C, the yeast fitness is not above 0.5.

Turning to A15C C29A U54A, the yeast fitness is not above 0.5.

A15G C24U: the yeast fitness stood at 1.01.

A15G C24G: the yeast fitness is 0.586.

Consider A15G C24A, for which the yeast fitness is 0.587.

Take A15C G44A: the yeast fitness is 0.707.

On to A15C G48A A57G C61A, for which the yeast fitness is not above 0.5.

Regarding A15G C29A A40G G48A, the yeast fitness was not above 0.5.

Turning to A15C C33G G38C C62A, the yeast fitness turned out to be 0.551.

A15C U16A C31G C34U A65U C66G: the yeast fitness was not above 0.5.

With A15C G17A C55G, the yeast fitness is not above 0.5.
